# Sampled rows, rich in hits. Any-hit rate of the full collection: about 1.9%.
# M5 ag: human M5 muscarinic receptor agonists, primary screen, CHO-K1 cells, Fluo-8 calcium fluorescence | CHO-K1 hM5 cells; 0% DMSO wells, 100% maximal acetylcholine response | AID 624037, 2012 | 360,000 tested, 0.19% active | activation, % at 3 µM;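 active = activation above the run's mean over test compounds plus 3 SD, cut at about 23% in these data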;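 also: signal is peak over basal fluorescence ratio across the kinetic read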
# M4 antag: human M4 muscarinic receptor antagonists, primary screen, CHO cells, Fluo-8 calcium fluorescence; Muscarinic acetylcholine receptor M4 (Homo sapiens), P08173; AID 624125, 2012; 360,000 tested, 0.73% active; CHO-hM4 cells, ACh EC80; inhibition, % at 3 µM;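 active = inhibition above its plate's cutoff, the mean inhibition of sample wells plus 3 SD, cut at about 27% in these data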;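 also: 0% = acetylcholine EC80 with DMSO and 100% = DMSO without agonist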
# Target sequence (P08173 whole entry, looked up): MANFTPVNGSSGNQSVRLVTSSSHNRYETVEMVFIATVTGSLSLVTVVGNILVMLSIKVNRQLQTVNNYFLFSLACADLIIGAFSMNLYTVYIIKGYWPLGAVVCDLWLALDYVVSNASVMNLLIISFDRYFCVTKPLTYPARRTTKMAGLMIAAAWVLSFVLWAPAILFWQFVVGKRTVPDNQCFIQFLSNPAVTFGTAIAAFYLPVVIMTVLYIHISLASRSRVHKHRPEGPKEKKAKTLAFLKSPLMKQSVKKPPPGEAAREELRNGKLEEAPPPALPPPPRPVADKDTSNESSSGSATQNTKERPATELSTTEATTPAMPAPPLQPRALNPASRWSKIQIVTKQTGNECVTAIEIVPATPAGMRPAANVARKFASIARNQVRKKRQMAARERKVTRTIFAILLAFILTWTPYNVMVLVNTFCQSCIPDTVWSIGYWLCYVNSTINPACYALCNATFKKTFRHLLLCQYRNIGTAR
# M4 ag: human M4 muscarinic receptor agonists, primary screen, CHO-K1 cells, Fluo-8 calcium fluorescence | CHO-K1 hM4/Gqi5; vehicle 0%, full acetylcholine response 100% | activation, % at 3 µM | 360,000 tested, 0.14% active | AID 624127, 2012;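 active = activation above the run mean over all test wells plus 3 SD, cut at about 32% in these data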;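 also: peak over basal fluorescence ratio per well then scaled between controls; 0% = DMSO wells and 100% = acetylcholine at EC100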
# M5 antag: human M5 muscarinic receptor antagonists, primary screen, CHO cells, Fluo-8 calcium fluorescence; CHO-hM5 cells, ACh EC80; inhibition, % at 3 µM; 360,000 tested, 0.59% active; AID 624040, 2012;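 active = inhibition above a per-plate cutoff, the mean of that plate's test compounds plus 3 SD, cut at about 27% in these data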;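 also: 0% = acetylcholine EC80 with DMSO and 100% = DMSO without agonist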
# M5 PAM: human M5 muscarinic receptor positive allosteric modulators, primary screen, CHO-K1 cells, Fluo-8 calcium fluorescence; Muscarinic acetylcholine receptor M5 (Homo sapiens), P08912; CHO-K1 hM5, ACh EC20 PAM; 0% = ACh EC20, 100% = ACh EC100; activation, % at 3 µM; 360,000 tested, 0.3% active; AID 624038, 2012;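 active = activation above the run cutoff, the mean activation of all test compounds plus 3 SD, cut at about 18% in these data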
#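 Replicates: One well per compound, no replicates | System: Human M5 receptor in CHO-K1 cells | Benchmarks: Low control EC20 acetylcholine (0%), high control EC100 acetylcholine (100%) | Probe or stimulus: Acetylcholine, EC20 level | Times: Fluo-8 loading 80 min at 37 °C plus 30 min room temperature | Signal: Intracellular calcium via Fluo-8 fluorescence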
# CHRM4 PAM: human M4 muscarinic receptor positive allosteric modulators, primary screen, CHO-K1 cells, Fluo-8 calcium fluorescence; Muscarinic acetylcholine receptor M4 (Homo sapiens), P08173; CHO-K1 hM4/Gqi5, ACh EC20; 0% = ACh EC20, 100% = maximal ACh; activation, % at 3 µM; 360,000 tested, 0.4% active; AID 624126, 2012;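 active = activation above its plate's cutoff, the mean activation of sample wells plus 3 SD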
# * hit, by the source's call; + = active, no number.
SMILES,M5 ag,M4 antag,M4 ag,M5 antag,M5 PAM,CHRM4 PAM
Cc1ccc(C(=O)N/C(=C/c2ccccc2)C(=O)NCC2CCCO2)cc1 (stereo unspecified),-3,-22,-1,-10,21*,15
C=CCN(c1ccc(C(=O)N2CCN(c3ccc(F)cc3)CC2)cc1)S(C)(=O)=O,3,-3,1,42*,-2,4
COc1ccc(NC(=O)CSc2ncnc3c2cnn3Cc2ccccc2)cc1OC,0,29*,5,13,-11,14
CCOc1ccc(C(=O)N[C@H](C(=O)NNC(=O)c2cccs2)C(C)C)cc1,-1,-5,0,22,2,2
O=C1CC(c2nc3ccccc3[nH]2)CN1c1ccccc1F (stereo unspecified),-1,78*,2,-2,-14,-14
COc1ccc(C(=O)NC2CCN(Cc3ccccc3)C2)cc1S(=O)(=O)N1CCOCC1 (stereo unspecified),-3,-3,1,-1,4,4
Cc1cccc(NC(=O)CSCc2nc3c(nnn3Cc3ccc(F)cc3)c(=O)[nH]2)c1C,0,-1,1,6,3,0
Cc1ccc(-n2ncc(C#N)c2/N=C/N2CCOCC2)cc1,-5,-1,1,9,-7,22*
CCOC(=O)C1CCCN(C(=O)C2COc3ccccc3O2)C1 (stereo unspecified),2,-4,1,-2,0,0
O=C(NCc1cccs1)c1ccc(CS(=O)Cc2ccc(Cl)cc2)o1 (stereo unspecified),0,-12,2,2,-3,9
O=C(Cc1ccccc1)NCC(=O)N1CCC1,-2,7,2,9,-2,-2
CCC(CC)N1CCN(CC2CC=CCC2)CC1 (stereo unspecified),-8,1,0,4,-5,-7
O=C(NCCCN1CCOCC1)c1ccc2c(=O)n(Cc3cccc(Br)c3)c(=S)[nH]c2c1,0,4,3,14,2,-1
CC(O)CNc1nc2sc3c(c2c(=O)n1CCc1ccccc1)CCCCC3 (stereo unspecified),0,-4,7,-4,-4,-3
N#Cc1c(C(F)(F)F)cc(-c2ccco2)nc1SCc1ccccn1,12,21,56*,27,-11,-8
Nc1[nH]n2c(=O)cc(-c3ccccc3)nc2c1N=Nc1ccc(S(N)(=O)=O)cc1,10,-2,1,13,19*,18
O=c1c(O)c(-c2cccs2)oc2ccccc12,9,13,16,5,-4,-9
CCn1nccc1C(=O)NC1=C(C#N)CCC1,1,12,1,3,1,-8
COc1ccc(-n2nc(C(=O)NCC(=O)Nc3cc(OC)c(OC)c(OC)c3)c3ccccc3c2=O)cc1OC,3,27*,18,17,-13,-12
Cc1cc(C(=O)OCC(=O)N2CCOCC2)c2ccccc2n1,-3,-10,1,-4,-5,19*
COc1cccc(OCCNC(=O)c2cc(OC)c(OC)c(OC)c2)c1,-1,3,2,18,-3,-3
Cc1ccc(NC(=O)CSCc2nc3c(nnn3Cc3ccc(F)cc3)c(=O)[nH]2)c(C)c1,6,-8,2,-14,21*,9
O=C(COC(=O)C1CCC(=O)N1)Nc1ccc(Oc2ccccc2)cc1 (stereo unspecified),-1,3,1,6,-4,-1
Cc1cccc(-c2nnc3n2N=C(c2ccccc2)CS3)c1,-5,0,3,8,-7,5
COc1ccc(CN2C(=O)CCC2(C)c2nnnn2Cc2ccccc2)cc1OC (stereo unspecified),1,-5,2,10,0,21
SMILES,M5 ag,M4 antag,M4 ag,M5 antag,M5 PAM,CHRM4 PAM
COc1ccc(Nc2nc(-c3ccc4c(c3)NC(=O)CO4)cs2)cc1,-2,-4,1,-15,12,22*
C=CCNc1cnn(-c2ccc(C)cc2)c(=O)c1Sc1ccc(C)cc1,-14,-11,-2,3,4,5
CCOC(=O)c1c(-c2ccc3ccccc3c2)csc1NC(=O)CCCC(=O)O,-5,-11,2,-4,6,7
O=C(C1CCCC1)N1CCCC(Nc2ccc(F)cc2)C1 (stereo unspecified),-2,7,0,1,-2,-4
O=C(CCNc1cccc(F)c1)c1cccc([N+](=O)[O-])c1,-10,-14,1,8,-9,-8
COc1ccc(-c2nc(C(=O)O)cs2)cc1OC,3,-19,2,-15,26*,7
CCOc1ccccc1NC(=O)C1CC(=O)n2ncnc2N1 (stereo unspecified),-3,28*,2,6,-6,18
CC(=O)Nc1ccc(S(=O)(=O)Nc2nc(C)nc3sc(C)c(C)c23)cc1,-2,-12,-1,-20,10,21*
COc1ccc(S(=O)(=O)N(CC(=O)O)c2ccccc2)cc1,2,-12,2,-1,4,22*
COc1ccc(OC)c(/C=C2/Sc3ccccc3C2=O)c1,63*,19,27,43*,-23,-5
C=C1CCN([C@H](C(=O)NCc2ccc(Cl)cc2)C(C)C)S(=O)(=O)c2ccccc21,-6,1,-1,7,0,-2
CC(C)(C)n1nnnc1C(c1cccc(C#N)c1)N1CCN2CCCC2C1 (stereo unspecified),-6,-3,0,-3,2,-1
CN(C)CCCN1c2ccccc2Sc2ccc(Cl)cc21,1,73*,13,98*,-18,-19
O=C(NCc1ccccc1)NC(=O)c1ccc(Cl)cc1,0,-7,0,-8,19*,1
Nc1nc(NCCOCCO)nc(NC2CCCCC2)c1[N+](=O)[O-],6,3,2,28*,-4,3
